Experimental data from different studies.
LATS2: Serine/threonine-protein kinase LATS2 (LATS2, Homo sapiens, UniProt Q9NRM7)
ESR2: Estrogen receptor beta (ESR2, Homo sapiens, UniProt Q92731)
Nos2: Nitric oxide synthase, inducible (Nos2, Mus musculus, UniProt P29477)

| Structure (SMILES) | target | read-out | mode | technique | tested at | measurement | result |
| --- | --- | --- | --- | --- | --- | --- | --- |
| Cc1sc2c(c1C)C(c1ccc(Cl)cc1)=N[C@@H](CC(=O)OC(C)(C)C)c1nnc(C)n1-2 | Stimulator of interferon genes protein (STING1, Homo sapiens, UniProt Q86WV6, H232R) | thermal stability |  | DSF | 100 µM | ΔTm | -0.92 °C |
| COc1ncccc1-c1cnn2ccc(N3CCN(C(=O)OC(C)C)CC3)nc12 | Dual specificity mitogen-activated protein kinase kinase 4 (MAP2K4, Homo sapiens, UniProt P45985) | binding |  | competition with immobilised ligand | 1 µM | remaining binding | 100% |
| COc1cc(Nc2ncc(F)c(Nc3ccc4c(n3)NC(=O)C(C)(C)O4)n2)cc(OC)c1OC | LATS2 | binding |  | competition with immobilised ligand | 10 µM | inhibition | 100% |
| c1ccc(C(NCCNC(c2ccccc2)c2ccccc2)c2ccccc2)cc1 | ESR2 | enzyme activity | inhibitor |  | 10 µM | inhibition | 14% |
| Cc1ncc(C)n2nc(/C=C/c3nc(N4CCCC4)cc(N4CCOCC4)n3)nc12 | Nos2 | enzyme activity | inhibitor |  | 10 µM | inhibition | 10% |
| Cc1nn(C)cc1-c1nc2c(N3CCN(Cc4ccc(Cl)cc4)CC3)c(Cl)cnc2[nH]1 | LATS2 | binding |  | competition with immobilised ligand | 1 µM | remaining binding | 77% |
| COCc1c(-c2cc3cc(C)cc(OC)c3s2)c2c(N)ncnn2c1CN1CCNC(=O)C1 | Nos2 | enzyme activity | inhibitor |  | 10 µM | inhibition | 17% |
| C[C@H](C(=O)N[C@H]1COc2ccccc2[C@@H]1S(C)(=O)=O)c1ccc(F)cc1 | ESR2 | enzyme activity | inhibitor |  | 10 µM | inhibition | 3% |
| C#Cc1n[nH]c2c(-c3cn([C@@H](C)c4ccccn4)c(=O)[nH]c3=O)cc(F)cc12 | Tyrosine-protein kinase JAK2 (JAK2, Homo sapiens, UniProt O60674) | enzyme activity | inhibitor |  | 0.1 µM | inhibition | -1% |
| Nc1ncc(-c2nc(N3CCOCC3)nc(N3CCOCC3)n2)c(C(F)F)n1 | Citron Rho-interacting kinase (CIT, Homo sapiens, UniProt O14578) | binding |  | competition with immobilised ligand | 10 µM | remaining binding | 91% |
| CCN(CC)CCCC[C@H](NC(=O)[C@H](CC(C)C)NC(=O)[C@H](C)NC(=O)[C@H](Cc1ccccc1)NC(=O)c1ccc(C(C)(C)C)cc1)C(=O)N[C@@H](CO)C(=O)OC | Histone-lysine N-methyltransferase ASH1L (ASH1L, Homo sapiens, UniProt Q9NR48) | thermal stability |  | DSF | 25 µM | ΔTm | -0.39 °C |
